Test results as given in ChEMBL document CHEMBL3421615, “Synthesis and identification of unprecedented selective inhibitors of CK1ε” (Eur J Med Chem, 2015).

Experiments:
[1] = Antiproliferative activity against human HBL100 cells after 48 hrs incubation by SRB assay; format: functional; settings: HBL-100, 48 h
In short: (§1)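 Cells kept in RPMI 1640 with 5% heat-inactivated FCS and 2 mM L-glutamine at 37 °C, 5% CO2. Plated at 10 000 (HBL-100, HeLa, SW1573), 15 000 (T-47D) or 20 000 (WiDr) cells/well. Dosing began day 1, in triplicate, over 1–100 range. DMSO stocks at 400× final top concentration; vehicle control 0.25% DMSO. Exposure 48 h, then TCA fixation 60 min at 4 °C. SRB read-out at 492 nm, background-corrected; GI50 from dose–response.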

WiDr = test: Antiproliferative activity against human WiDr cells after 48 hrs incubation by SRB assay; format: functional; in short: as §1
SW1573 = test: Antiproliferative activity against human SW1573 cells after 48 hrs incubation by SRB assay; format: functional; settings: SW1573, 48 h; in short: as §1
T47D = test: Antiproliferative activity against human T47D cells after 48 hrs incubation by SRB assay; format: functional; in short: as §1
HeLa = test: Antiproliferative activity against human HeLa cells after 48 hrs incubation by SRB assay; format: functional; in short: as §1
[2] = target: Casein kinase I isoform epsilon (Homo sapiens, UniProt P49674); test: Inhibition of human Casein kinase 1 epsilon assessed as residual activity at 10 uM relative to control
Chain of Casein kinase I isoform epsilon (P49674 whole entry, looked up, canonical isoform): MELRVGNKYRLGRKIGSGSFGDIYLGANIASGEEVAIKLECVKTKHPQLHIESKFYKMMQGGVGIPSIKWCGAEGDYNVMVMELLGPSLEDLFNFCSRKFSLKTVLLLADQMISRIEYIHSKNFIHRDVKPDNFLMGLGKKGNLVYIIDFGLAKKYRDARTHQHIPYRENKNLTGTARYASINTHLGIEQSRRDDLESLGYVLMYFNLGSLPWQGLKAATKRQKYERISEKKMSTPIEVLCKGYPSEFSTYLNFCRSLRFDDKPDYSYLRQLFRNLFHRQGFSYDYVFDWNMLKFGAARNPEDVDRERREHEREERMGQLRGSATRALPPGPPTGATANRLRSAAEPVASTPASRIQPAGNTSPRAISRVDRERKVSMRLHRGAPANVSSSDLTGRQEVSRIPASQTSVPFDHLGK
In short: (§2)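 KINOMEscan active-site-directed competition binding run against a 456-kinase panel (scanMAX), each compound at a single 10 µM concentration. Binding reported as percent of control, with DMSO set to 100%Ctrl and a positive control set to 0%Ctrl. Hit cut-off is 35%Ctrl.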

[3] = target: Casein kinase II subunit alpha' (Homo sapiens) (UniProt P19784); test: Inhibition of human Casein kinase 2 alpha prime polypeptide assessed as residual activity at 10 uM relative to control; in short: as §2
Chain of Casein kinase II subunit alpha' (Homo sapiens) (P19784 whole entry, looked up, canonical isoform): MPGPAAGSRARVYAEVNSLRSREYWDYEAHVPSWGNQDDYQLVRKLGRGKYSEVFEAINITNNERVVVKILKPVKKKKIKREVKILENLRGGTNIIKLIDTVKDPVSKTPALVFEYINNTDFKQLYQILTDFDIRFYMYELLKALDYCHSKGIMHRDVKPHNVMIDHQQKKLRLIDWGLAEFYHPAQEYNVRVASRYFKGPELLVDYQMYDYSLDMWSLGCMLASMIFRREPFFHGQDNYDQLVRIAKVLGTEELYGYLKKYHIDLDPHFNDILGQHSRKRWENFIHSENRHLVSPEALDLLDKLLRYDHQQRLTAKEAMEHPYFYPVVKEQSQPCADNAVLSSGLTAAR

[4] = target: Casein kinase I isoform delta (Homo sapiens) (UniProt P48730); test: Inhibition of human Casein kinase 1 delta assessed as residual activity at 10 uM relative to control; in short: as §2
Chain of Casein kinase I isoform delta (Homo sapiens) (P48730 whole entry, looked up, canonical isoform): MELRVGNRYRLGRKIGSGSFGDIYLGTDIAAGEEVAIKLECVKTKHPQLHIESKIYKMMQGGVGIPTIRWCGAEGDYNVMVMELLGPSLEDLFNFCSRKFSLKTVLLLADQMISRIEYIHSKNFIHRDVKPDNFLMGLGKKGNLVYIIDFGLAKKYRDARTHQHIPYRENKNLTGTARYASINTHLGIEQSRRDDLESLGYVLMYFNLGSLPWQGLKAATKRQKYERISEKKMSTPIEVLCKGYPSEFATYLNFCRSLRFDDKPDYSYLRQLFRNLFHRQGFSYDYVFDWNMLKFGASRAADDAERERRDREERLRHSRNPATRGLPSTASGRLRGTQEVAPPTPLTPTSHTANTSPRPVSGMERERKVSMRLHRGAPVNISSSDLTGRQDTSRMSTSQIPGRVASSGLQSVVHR

[5] = target: Casein kinase II subunit alpha (Homo sapiens) (UniProt P68400); test: Inhibition of human Casein kinase 2 alpha 1 polypeptide assessed as residual activity at 10 uM relative to control; in short: as §2
Chain of Casein kinase II subunit alpha (Homo sapiens) (P68400 whole entry, looked up, canonical isoform): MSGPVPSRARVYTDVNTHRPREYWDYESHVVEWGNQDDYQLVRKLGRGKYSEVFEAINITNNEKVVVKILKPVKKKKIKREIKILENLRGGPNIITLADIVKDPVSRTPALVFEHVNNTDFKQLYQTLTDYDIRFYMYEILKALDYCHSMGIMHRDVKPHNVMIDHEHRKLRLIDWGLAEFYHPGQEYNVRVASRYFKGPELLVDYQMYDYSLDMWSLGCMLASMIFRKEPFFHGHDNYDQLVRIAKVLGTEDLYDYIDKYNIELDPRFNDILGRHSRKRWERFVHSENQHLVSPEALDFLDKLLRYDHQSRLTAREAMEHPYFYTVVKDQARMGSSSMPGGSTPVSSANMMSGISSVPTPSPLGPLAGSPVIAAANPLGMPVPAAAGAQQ

[6] = target: Casein kinase I isoform gamma-1 (Homo sapiens) (UniProt Q9HCP0); test: Inhibition of human Casein kinase 1 gamma 1 assessed as residual activity at 10 uM relative to control; in short: as §2
Chain of Casein kinase I isoform gamma-1 (Homo sapiens) (Q9HCP0 whole entry, looked up, canonical isoform): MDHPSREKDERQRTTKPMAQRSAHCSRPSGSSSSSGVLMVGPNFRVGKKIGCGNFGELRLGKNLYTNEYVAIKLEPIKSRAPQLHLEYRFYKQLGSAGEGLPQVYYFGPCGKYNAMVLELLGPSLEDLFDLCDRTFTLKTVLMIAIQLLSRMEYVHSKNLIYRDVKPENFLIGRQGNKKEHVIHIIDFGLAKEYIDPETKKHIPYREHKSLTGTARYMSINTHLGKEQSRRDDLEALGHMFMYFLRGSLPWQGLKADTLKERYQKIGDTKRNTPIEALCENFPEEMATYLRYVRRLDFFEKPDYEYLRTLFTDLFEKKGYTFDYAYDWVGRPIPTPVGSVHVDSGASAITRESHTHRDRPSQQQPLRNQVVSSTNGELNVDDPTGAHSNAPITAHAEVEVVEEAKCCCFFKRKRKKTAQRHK

[7] = target: T1, Casein kinase I isoform alpha-like (Homo sapiens) (UniProt Q8N752); test: Inhibition of human Casein kinase 1 alpha 1-like assessed as residual activity at 10 uM relative to control; in short: as §2
T1 sequence (whole entry): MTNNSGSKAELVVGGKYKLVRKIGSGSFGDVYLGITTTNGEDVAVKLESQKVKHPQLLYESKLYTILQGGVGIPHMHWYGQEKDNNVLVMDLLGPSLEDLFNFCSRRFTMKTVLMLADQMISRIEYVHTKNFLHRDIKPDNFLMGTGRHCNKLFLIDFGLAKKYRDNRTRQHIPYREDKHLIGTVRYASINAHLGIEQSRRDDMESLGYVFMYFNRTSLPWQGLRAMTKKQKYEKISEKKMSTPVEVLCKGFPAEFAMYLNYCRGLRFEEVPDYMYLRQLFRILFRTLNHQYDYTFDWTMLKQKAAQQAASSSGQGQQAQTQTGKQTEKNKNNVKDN

[8] = target: Casein kinase I isoform alpha (Homo sapiens) (UniProt P48729); test: Inhibition of human Casein kinase 1 alpha 1 assessed as residual activity at 10 uM relative to control; in short: as §2
Chain of Casein kinase I isoform alpha (Homo sapiens) (P48729 2-337 limits assumed): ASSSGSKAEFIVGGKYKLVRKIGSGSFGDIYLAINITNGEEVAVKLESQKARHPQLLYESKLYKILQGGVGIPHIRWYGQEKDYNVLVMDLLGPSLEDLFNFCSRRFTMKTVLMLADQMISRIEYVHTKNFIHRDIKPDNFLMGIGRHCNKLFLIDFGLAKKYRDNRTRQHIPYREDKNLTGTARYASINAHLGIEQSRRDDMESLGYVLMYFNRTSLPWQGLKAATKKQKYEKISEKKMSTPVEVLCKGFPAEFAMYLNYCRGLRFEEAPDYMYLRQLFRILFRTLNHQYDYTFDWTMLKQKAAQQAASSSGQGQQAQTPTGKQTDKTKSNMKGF

[9] = target: Casein kinase I isoform gamma-2 (Homo sapiens) (UniProt P78368); test: Inhibition of human Casein kinase 1 gamma 2 assessed as residual activity at 10 uM relative to control; in short: as §2
Chain of Casein kinase I isoform gamma-2 (Homo sapiens) (P78368 whole entry, looked up, canonical isoform): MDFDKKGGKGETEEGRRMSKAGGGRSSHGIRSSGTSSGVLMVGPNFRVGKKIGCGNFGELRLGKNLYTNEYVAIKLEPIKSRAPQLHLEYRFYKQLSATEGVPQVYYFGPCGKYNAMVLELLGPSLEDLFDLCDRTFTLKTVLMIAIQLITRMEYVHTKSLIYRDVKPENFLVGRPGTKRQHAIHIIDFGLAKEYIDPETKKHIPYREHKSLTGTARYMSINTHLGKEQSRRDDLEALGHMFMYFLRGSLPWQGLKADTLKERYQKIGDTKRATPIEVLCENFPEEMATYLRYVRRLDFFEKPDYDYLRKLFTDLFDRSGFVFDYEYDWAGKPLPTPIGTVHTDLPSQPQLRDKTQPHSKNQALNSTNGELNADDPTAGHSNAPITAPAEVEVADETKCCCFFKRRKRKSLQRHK

[10] = target: Casein kinase I isoform gamma-3 (Homo sapiens) (UniProt Q9Y6M4); test: Inhibition of human Casein kinase 1 gamma 3 assessed as residual activity at 10 uM relative to control; in short: as §2
Chain of Casein kinase I isoform gamma-3 (Homo sapiens) (Q9Y6M4 whole entry, looked up, canonical isoform): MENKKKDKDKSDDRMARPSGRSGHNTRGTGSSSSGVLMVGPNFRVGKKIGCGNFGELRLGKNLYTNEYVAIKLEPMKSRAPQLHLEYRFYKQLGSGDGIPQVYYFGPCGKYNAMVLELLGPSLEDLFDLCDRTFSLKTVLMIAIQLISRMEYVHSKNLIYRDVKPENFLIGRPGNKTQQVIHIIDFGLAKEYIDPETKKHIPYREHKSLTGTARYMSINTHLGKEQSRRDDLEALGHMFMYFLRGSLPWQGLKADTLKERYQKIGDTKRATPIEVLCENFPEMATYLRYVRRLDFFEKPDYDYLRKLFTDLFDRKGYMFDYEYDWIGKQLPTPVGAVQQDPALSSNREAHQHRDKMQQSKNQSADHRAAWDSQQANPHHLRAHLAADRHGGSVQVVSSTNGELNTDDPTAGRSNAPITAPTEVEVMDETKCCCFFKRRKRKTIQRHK

SMILES | GI50 [1] | GI50 (WiDr) | GI50 (SW1573) | GI50 (T47D) | GI50 (HeLa) | Activity [2] | Activity [3] | Activity [4] | Activity [5] | Activity [6] | Activity [7] | Activity [8] | Activity [9] | Activity [10]
CCCCCCCCC[C@@H](O)[C@H](C)N | 6.6 µM | 17 µM | 9.5 µM | 12 µM | 9.2 µM | – | – | – | – | – | – | – | – | –
CCCCCCCCC[C@@H](O)[C@@H](N)Cc1ccc(O)cc1 | 14 µM | 12 µM | 18 µM | 17 µM | 20 µM | – | – | – | – | – | – | – | – | –
CCCCCCCCC[C@@H](O)[C@@H](N)[C@@H](C)O | 13 µM | 14 µM | 17 µM | 16 µM | 17 µM | – | – | – | – | – | – | – | – | –
COc1cc([C@@H]2c3cc4c(cc3[C@@H](O[C@@H]3O[C@@H]5CO[C@@H](C)O[C@H]5[C@H](O)[C@H]3O)[C@H]3COC(=O)[C@H]23)OCO4)cc(OC)c1O [ETOPOSIDE] | 1.9 µM | 26 µM | 3 µM | 15 µM | 2 µM | – | – | – | – | – | – | – | – | –
CCCCCCCCC[C@@H](O)[C@@H](N)C(C)C | 14 µM | 11 µM | 17 µM | 17 µM | 20 µM | – | – | – | – | – | – | – | – | –
CCCCCCCCC[C@@H](O)[C@@H](N)C(C)CC (single isomer, unassigned) | 13 µM | 2.3 µM | 13 µM | 14 µM | 20 µM | – | – | – | – | – | – | – | – | –
CCCCCCCCCCCCCCC[C@@H](O)[C@@H](N)CC(C)C | 2.4 µM | 4.9 µM | 2.8 µM | 15 µM | 19 µM | 48% | 100% | 89% | 84% | 98% | 91% | 93% | 94% | 93%
CCCCCCCCCCCCCCC[C@@H](O)[C@@H](N)C(C)C | 4.9 µM | 20 µM | 7.2 µM | 18 µM | 21 µM | – | – | – | – | – | – | – | – | –
CCCCCCCCCCCCCCC[C@@H](O)[C@@H](N)C(C)CC (single isomer, unassigned) | 2.4 µM | 13 µM | 3.4 µM | 17 µM | 20 µM | – | – | – | – | – | – | – | – | –
CCCCCCCCCCCCCCC[C@@H](O)[C@@H](N)CO [DIHYDROSPINGOSINE] | 25 µM | 19 µM | 4.5 µM | 22 µM | 15 µM | – | – | – | – | – | – | – | – | –
CCCCCCCCCCCCCCC[C@@H](O)[C@H](C)N | 2.3 µM | 0.7 µM | 1.3 µM | 0.9 µM | 2.6 µM | 60% | 98% | 100% | 87% | 98% | 100% | 100% | 100% | 100%
CCCCCCCCCCCCCCC[C@@H](O)[C@@H](N)Cc1ccccc1 | 2.9 µM | 2.3 µM | 2.1 µM | 1.8 µM | 1.3 µM | – | – | – | – | – | – | – | – | –
CCCCCCCCC[C@@H](O)[C@@H](N)Cc1ccccc1 | 14 µM | 12 µM | 16 µM | 17 µM | 18 µM | 27% | 100% | 93% | 70% | 100% | 88% | 95% | 96% | 71%
CCCCCCCCC[C@@H](O)[C@@H](N)CC(C)C | 14 µM | 5.9 µM | 14 µM | 11 µM | 21 µM | – | – | – | – | – | – | – | – | –
CCCCCCCCCCCCCCC[C@@H](O)[C@@H](N)[C@@H](C)O | 21 µM | 18 µM | 17 µM | 19 µM | 19 µM | 43% | 100% | 90% | 71% | 100% | 100% | 100% | 87% | 82%
